Results as given in ChEMBL document CHEMBL2380272, “Biological evaluation of bisbenzaldehydes against four Mycobacterium species” (Eur J Med Chem, 2013).
Converted amounts (≈) assume the structure as drawn.

The molecules below were run on Mycobacterium tuberculosis variant bovis (assay: Antimycobacterial activity against Mycobacterium bovis AN5 assessed as growth inhibition after 6 days by luciferase reporter gene assay). Conditions: AN5, 144 h.
Type: functional
Method in brief: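 Mycobacteria carrying the pSMT1 luciferase reporter plasmid. Compounds came from 10 mM DMSO stocks and were serially diluted in 7H9 + 10% FCS. Thawed bacteria were filtered, recovered 1 h at 37 °C, then added at 50 000 RLU/mL. After 6 days of culture, light was read for 10 s after adding 1% n-decanal. Triplicates were run, and MIC50 was the concentration giving 50% growth inhibition.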

Structure (SMILES) | MIC50 [µM]
O=Cc1ccc(OCCCCCCCCOc2ccc(C=O)cc2)cc1 | 0.95 (≈ 0.337 µg/mL)
O=Cc1ccc(OCCCOc2ccc(C=O)cc2)cc1 | 2.65 (≈ 0.753 µg/mL)
O=Cc1ccc(OCCCCOc2ccc(C=O)cc2)cc1 | 2.51 (≈ 0.749 µg/mL)
O=Cc1ccc(OCCCCCCCCCCCCOc2ccc(C=O)cc2)cc1 | 0.64 (≈ 0.263 µg/mL)
O=Cc1ccc(OCCCCCOc2ccc(C=O)cc2)cc1 | 1.69 (≈ 0.528 µg/mL)
NNC(=O)c1ccncc1 [ISONIAZID] | < 0.1
O=Cc1ccc(OCCOc2ccc(C=O)cc2)cc1 | 2.41 (≈ 0.651 µg/mL)
O=Cc1ccc(OCCCCCCCOc2ccc(C=O)cc2)cc1 | 0.97 (≈ 0.33 µg/mL)
O=Cc1ccc(OCCCCCCCCCCCOc2ccc(C=O)cc2)cc1 | 0.71 (≈ 0.282 µg/mL)
O=Cc1ccc(OCCCCCCOc2ccc(C=O)cc2)cc1 | 0.94 (≈ 0.307 µg/mL)
O=Cc1ccc(OCCCCCCCCCCOc2ccc(C=O)cc2)cc1 | 0.81 (≈ 0.31 µg/mL)
O=Cc1ccc(OCOc2ccc(C=O)cc2)cc1 | 2.93 (≈ 0.751 µg/mL)
O=Cc1ccc(OCCCCCCCCCOc2ccc(C=O)cc2)cc1 | 1.01 (≈ 0.372 µg/mL)
